The text below walks through data of PubChem BioAssay AID463093 (The Scripps Research Institute Molecular Screening Center, 2010).

In the experiment the target is Glutathione S-transferase omega-1 (Homo sapiens) (UniProt P78417). The experiment in a line: in situ GSTO1 inhibition versus click-labeling – cell-based, MDA-MB-435, competitive ABPP, click chemistry, fluorescence, mechanism study for GSTO1 inhibitor project, late-stage follow-up (AID 463093). The conditions noted are these: MDA-MB-435 in situ competitive ABPP, gel fluorescence; for fold labeling / inhibition: stronger effect = higher value; for inhibition: in situ competitive ABPP. The procedure, abridged:
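System – MDA-MB-435 cells, in situ treatment · Amount – soluble proteome adjusted to 1 mg/mL protein · Dosing – three compound doses on cells at 1, 0.5 and 0.25 µM · Schedule – cells 1 h 37 °C, click 1 h 25 °C · Signal – in-gel fluorescence scanning after SDS-PAGE separation · Controls – blank gel background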

SMILES strings stand for the structures. Active and inactive are the calls of the source.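 How the source made its calls: active means compound blocking at least 90% of GSTO1 probe labeling in gels, or giving a GSTO1 band over fivefold background; inactive means the rest.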

Chain of Glutathione S-transferase omega-1 (Homo sapiens) (P78417 whole entry, looked up): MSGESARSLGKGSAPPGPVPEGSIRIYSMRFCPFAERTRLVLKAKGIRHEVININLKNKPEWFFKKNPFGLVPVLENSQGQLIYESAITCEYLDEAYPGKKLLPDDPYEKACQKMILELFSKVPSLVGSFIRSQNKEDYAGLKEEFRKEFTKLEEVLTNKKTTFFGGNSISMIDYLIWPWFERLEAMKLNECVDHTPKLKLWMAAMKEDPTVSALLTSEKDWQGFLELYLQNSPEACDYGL

As a reminder, the inhibition is the drop in the measured response relative to a control, in per cent. For the compound `C#CCN(CCCN(C(=O)CCl)c1ccc([N+](=O)[O-])cc1)C(=O)C(F)(F)F`, for the setting “direct ABPP, click chemistry”, the result was active. For the same compound, the fold labeling by setting is: (direct ABPP, click chemistry, click labeling 0.25 uM, at 0.25 µM) more than 5; (direct ABPP, click chemistry, click labeling 0.5 uM, at 0.5 µM) more than 5; (direct ABPP, click chemistry, click labeling fold over background 1 uM, at 1 µM) more than 5. The inhibition was 100% (at 1 µM); 99% (inhibition, at 0.25 µM); 100% (inhibition, at 0.5 µM).
